Measured values of several laboratories.
Protocols differ between the studies behind these lines.
Effect on: binding
SULT2A1: Sulfotransferase 2A1 (SULT2A1, Homo sapiens, UniProt Q06520)
Pah: Phenylalanine-4-hydroxylase (Pah, Rattus norvegicus, UniProt P04176)
VHL: von Hippel-Lindau disease tumor suppressor (VHL, Homo sapiens, UniProt P40337)

target | assay | setting | Kd [µM] | Compound
SULT2A1 | fluorescence |  | 0.25 | Nc1ncnc2c1ncn2[C@@H]1O[C@H](COP(=O)(O)OS(=O)(=O)O)[C@@H](OP(=O)(O)O)[C@H]1O
Ribosomal protein S6 kinase alpha-1, N-terminal kinase domain (RPS6KA1, Homo sapiens, UniProt Q15418) | competition with immobilised ligand |  | 4.4 | c1cncc(-c2cccc(Nc3nccc(NC4CCCCC4)n3)c2)c1
Pah | fluorescence | pH 7.5 | 17000 | CCCC[C@H](N)C(=O)O
VHL | SPR |  | 0.098 | Cc1ncsc1-c1ccc(CNC(=O)[C@@H]2C[C@@H](O)CN2C(=O)[C@@H](NC(=O)C2(F)CC2)C(C)(C)C)c(OCCOCCOCCN2CCN(c3cc(-c4ccccc4O)nnc3N)CC2)c1
SIGLEC5 (Homo sapiens, UniProt O15389, C36A) | NMR |  | 7000 | CC(=O)N[C@H]1[C@H]([C@H](O)[C@H](O)CO)O[C@@](O[C@H]2[C@@H](O)[C@@H](CO)O[C@@H](O[C@H]3[C@H](O)[C@@H](NC(C)=O)C(O)O[C@@H]3CO)[C@@H]2O)(C(=O)O)C[C@@H]1O (stereo partly drawn)
VHL | SPR |  | 0.062 | COCCOc1cc(-c2scnc2C)ccc1CNC(=O)[C@@H]1C[C@@H](O)CN1C(=O)[C@@H](NC(=O)C1(F)CC1)C(C)(C)C
Stromal cell-derived factor 1 (CXCL12, Homo sapiens, UniProt P48061) | NMR |  | 64 | O=C(O)c1cccc(NC(=S)NC(=O)c2ccc3ccccc3c2)c1
Cyclin-dependent kinase 4, with cyclin D3 (CDK4, Homo sapiens, UniProt P11802) | competition with immobilised ligand |  | 0.028 | Cc1cc(Nc2cc3ncccc3c(N[C@@H]3C[C@H]4CC[C@@H](C3)N4CCC#N)n2)n[nH]1
Serine/threonine-protein kinase 3 (STK3, Homo sapiens, UniProt Q13188) | competition with immobilised ligand |  | 0.0039 | Cc1cnc(-c2ccc(-c3ccc(NC(=O)Nc4c(F)cc(F)cc4F)cc3F)c3c2C(=O)NC3)[nH]1
Pah | fluorescence | pH 7.5 | 54 | N[C@@H](Cc1ccccc1)C(=O)O
mdh (Escherichia coli, UniProt P61889, del14-14/del9-10/V5N) | ITC |  | 13.3 | Nc1ncnc2c1ncn2[C@@H]1O[C@H](CSCC[C@H](N)C(=O)O)[C@@H](O)[C@H]1O
SULT2A1 | fluorescence |  | 0.29 | C[C@]12CC[C@H](O)CC1=CC[C@@H]1[C@@H]2CC[C@]2(C)C(=O)CC[C@@H]12
Pah | fluorescence | pH 7.5 | 24000 | CSCC[C@H](N)C(=O)O
VHL | SPR |  | 0.25 | Cc1ncsc1-c1ccc(CNC(=O)[C@@H]2C[C@@H](O)CN2C(=O)[C@@H](NC(=O)C2(F)CC2)C(C)(C)C)c(OCCOc2ccc(CN3CCN(c4cc(-c5ccccc5O)nnc4N)CC3)cc2)c1
Annexin A11 (Homo sapiens, UniProt P50995) |  | lysate | 0.055 | Cc1cc2nc3c(=O)[nH]c(=O)nc-3n(C[C@H](O)[C@H](O)[C@H](O)COP(=O)(O)OP(=O)(O)OC[C@H]3O[C@@H](n4cnc5c(N)ncnc54)[C@H](O)[C@@H]3O)c2cc1C
